Laboratory results reported in ChEMBL document CHEMBL4043132, “3-O-Substituted-3',4',5'-trimethoxyflavonols: Synthesis and cell-based evaluation as anti-prostate cancer agents” (Bioorg Med Chem, 2017).

How the values were obtained:
PC-3 [1] = assay: Induction of apoptosis in human PC3 cells assessed as viable cells at 100 uM after 16 hrs by F2N12S and CYTOX AADvanced double staining-based flow cytometric analysis (reference value: 95%); type: functional; conditions: PC-3, 16 h, read-out: Activity
PC-3 [2] = assay: Induction of apoptosis in human PC3 cells assessed as necrotic cells at 10 uM after 16 hrs by F2N12S and CYTOX AADvanced double staining-based flow cytometric analysis (reference value: 2 to 3%); type: functional
PC-3 [3] = assay: Induction of apoptosis in human PC3 cells assessed as viable cells at 5 uM after 16 hrs by F2N12S and CYTOX AADvanced double staining-based flow cytometric analysis (reference value: 95%); type: functional; conditions: PC-3, 16 h, read-out: Activity
PC-3 [4] = assay: Cell cycle arrest in human PC3 cells assessed as accumulation at S phase at 10 uM after 16 hrs by propidium iodide staining-based flow cytometry (reference value: 9.9%); type: functional
LNCaP = assay: Antiproliferative activity against human LNCAP cells after 3 days by WST-1 assay; type: functional, cell-based; conditions: 72 h
How it was run: (§1)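 Cells from ATCC; PC-3 and LNCaP grown in RPMI-1640 and DU145 in EMEM, each with 10% FBS and 1% penicillin/streptomycin, 37 °C, 5% CO2. Seeded 3,200 cells/well and exposed for 3 days to at least five doses, with DMSO as vehicle control. WST-1 reagent added for 3 h at 37 °C, absorbance read at 430 nm. IC50 taken from a linear inhibition plot; mean ± SD of three independent experiments.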

PC-3 [5] = assay: Induction of apoptosis in human PC3 cells assessed as necrotic cells at 50 uM after 16 hrs by F2N12S and CYTOX AADvanced double staining-based flow cytometric analysis (reference value: 2 to 3%); type: functional
PC-3 [6] = assay: Cell cycle arrest in human PC3 cells assessed as accumulation at S phase at 20 uM after 16 hrs by propidium iodide staining-based flow cytometry (reference value: 9.9%); type: functional
PC-3 [7] = assay: Induction of apoptosis in human PC3 cells assessed as apoptotic cells at 30 uM after 16 hrs by F2N12S and CYTOX AADvanced double staining-based flow cytometric analysis (reference value: 2 to 3%); type: functional
PC-3 [8] = assay: Induction of apoptosis in human PC3 cells assessed as apoptotic cells at 20 uM after 16 hrs by F2N12S and CYTOX AADvanced double staining-based flow cytometric analysis (reference value: 2 to 3%); type: functional
PC-3 [9] = assay: Antiproliferative activity against human PC3 cells after 3 days by WST-1 assay; type: functional, cell-based; conditions: PC-3, 72 h; how it was run: as §1
PC-3 [10] = assay: Induction of apoptosis in human PC3 cells assessed as necrotic cells at 5 uM after 16 hrs by F2N12S and CYTOX AADvanced double staining-based flow cytometric analysis (reference value: 2 to 3%); type: functional
PC-3 [11] = assay: Cell cycle arrest in human PC3 cells assessed as accumulation at G2/M phase at 20 uM after 24 hrs by propidium iodide staining-based flow cytometry (reference value: 27.8%); type: functional
PC-3 [12] = assay: Cell cycle arrest in human PC3 cells assessed as accumulation at G0/G1 phase at 10 uM after 16 hrs by propidium iodide staining-based flow cytometry (reference value: 34.1%); type: functional
PC-3 [13] = assay: Induction of apoptosis in human PC3 cells assessed as necrotic cells at 20 uM after 16 hrs by F2N12S and CYTOX AADvanced double staining-based flow cytometric analysis (reference value: 2 to 3%); type: functional
PC-3 [14] = assay: Induction of apoptosis in human PC3 cells assessed as viable cells at 1 uM after 16 hrs by F2N12S and CYTOX AADvanced double staining-based flow cytometric analysis (reference value: 95%); type: functional; conditions: PC-3, 16 h, read-out: Activity
PC-3 [15] = assay: Induction of apoptosis in human PC3 cells assessed as necrotic cells at 100 uM after 16 hrs by F2N12S and CYTOX AADvanced double staining-based flow cytometric analysis (reference value: 2 to 3%); type: functional
PC-3 [16] = assay: Induction of apoptosis in human PC3 cells assessed as apoptotic cells at 50 uM after 16 hrs by F2N12S and CYTOX AADvanced double staining-based flow cytometric analysis (reference value: 2 to 3%); type: functional
PWR-1E = assay: Antiproliferative activity against human PWR-1E cells after 3 days by WST-1 assay; type: cell-based; conditions: 72 h
How it was run: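 PWR-1E benign prostate epithelial cells grown in keratinocyte serum-free medium with bovine pituitary extract and recombinant human EGF. Seeded 3,200 cells/well and treated for 3 days at 37 °C, with DMSO as vehicle control. WST-1 reagent added for 3 h, absorbance read at 430 nm. IC50 from a linear inhibition plot over at least five doses; mean ± SD, n = 3.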

PC-3 [17] = assay: Induction of apoptosis in human PC3 cells assessed as viable cells at 50 uM after 16 hrs by F2N12S and CYTOX AADvanced double staining-based flow cytometric analysis (reference value: 95%); type: functional; conditions: PC-3, 16 h, read-out: Activity
PC-3 [18] = assay: Induction of apoptosis in human PC3 cells assessed as apoptotic cells at 1 uM after 16 hrs by F2N12S and CYTOX AADvanced double staining-based flow cytometric analysis (reference value: 2 to 3%); type: functional
PC-3 [19] = assay: Induction of apoptosis in human PC3 cells assessed as viable cells at 20 uM after 16 hrs by F2N12S and CYTOX AADvanced double staining-based flow cytometric analysis (reference value: 95%); type: functional; conditions: PC-3, 16 h, read-out: Activity
PC-3 [20] = assay: Induction of apoptosis in human PC3 cells assessed as apoptotic cells at 5 uM after 16 hrs by F2N12S and CYTOX AADvanced double staining-based flow cytometric analysis (reference value: 2 to 3%); type: functional
PC-3 [21] = assay: Cell cycle arrest in human PC3 cells assessed as accumulation at G0/G1 phase at 20 uM after 24 hrs by propidium iodide staining-based flow cytometry (reference value: 37.5%); type: functional
PC-3 [22] = assay: Induction of apoptosis in human PC3 cells assessed as apoptotic cells at 100 uM after 16 hrs by F2N12S and CYTOX AADvanced double staining-based flow cytometric analysis (reference value: 2 to 3%); type: functional
PC-3 [23] = assay: Induction of apoptosis in human PC3 cells assessed as apoptotic cells at 10 uM after 16 hrs by F2N12S and CYTOX AADvanced double staining-based flow cytometric analysis (reference value: 2 to 3%); type: functional
PC-3 [24] = assay: Cell cycle arrest in human PC3 cells assessed as accumulation at G0/G1 phase at 20 uM after 16 hrs by propidium iodide staining-based flow cytometry (reference value: 34.1%); type: functional
PC-3 [25] = assay: Cell cycle arrest in human PC3 cells assessed as accumulation at G2/M phase at 10 uM after 16 hrs by propidium iodide staining-based flow cytometry (reference value: 32.3%); type: functional
PC-3 [26] = assay: Induction of apoptosis in human PC3 cells assessed as necrotic cells at 1 uM after 16 hrs by F2N12S and CYTOX AADvanced double staining-based flow cytometric analysis (reference value: 2 to 3%); type: functional
PC-3 [27] = assay: Induction of apoptosis in human PC3 cells assessed as viable cells at 10 uM after 16 hrs by F2N12S and CYTOX AADvanced double staining-based flow cytometric analysis (reference value: 95%); type: functional; conditions: PC-3, 16 h, read-out: Activity
DU-145 = assay: Antiproliferative activity against human DU145 cells after 3 days by WST-1 assay; type: functional, cell-based; conditions: DU-145, 72 h; how it was run: as §1
PC-3 [28] = assay: Cell cycle arrest in human PC3 cells assessed as accumulation at G0/G1 phase at 10 uM after 24 hrs by propidium iodide staining-based flow cytometry (reference value: 37.5%); type: functional
PC-3 [29] = assay: Induction of apoptosis in human PC3 cells assessed as necrotic cells at 30 uM after 16 hrs by F2N12S and CYTOX AADvanced double staining-based flow cytometric analysis (reference value: 2 to 3%); type: functional
PC-3 [30] = assay: Induction of apoptosis in human PC3 cells assessed as apoptotic cells after 16 hrs by F2N12S and CYTOX AADvanced double staining-based flow cytometric analysis; type: functional, cell-based
PC-3 [31] = assay: Cell cycle arrest in human PC3 cells assessed as accumulation at G2/M phase at 10 uM after 24 hrs by propidium iodide staining-based flow cytometry (reference value: 27.8%); type: functional
PC-3 [32] = assay: Cell cycle arrest in human PC3 cells assessed as accumulation at G2/M phase at 20 uM after 16 hrs by propidium iodide staining-based flow cytometry (reference value: 32.3%); type: functional
PC-3 [33] = assay: Cell cycle arrest in human PC3 cells assessed as accumulation at S phase at 10 uM after 24 hrs by propidium iodide staining-based flow cytometry (reference value: 8.0%); type: functional
PC-3 [34] = assay: Cell cycle arrest in human PC3 cells assessed as accumulation at S phase at 20 uM after 24 hrs by propidium iodide staining-based flow cytometry (reference value: 8.0%); type: functional
PC-3 [35] = assay: Induction of apoptosis in human PC3 cells assessed as viable cells at 30 uM after 16 hrs by F2N12S and CYTOX AADvanced double staining-based flow cytometric analysis (reference value: 95%); type: functional; conditions: PC-3, 16 h, read-out: Activity
[36] = Cmax in C57BL/6J mouse prostate at 240 mg/kg, po administered as single dose measured after 6 hrs post administration; type: ADME, organism-based, Prostate gland; set-up: dose 240 mg/kg, route oral

Structure (SMILES)	viability at 100 µM (PC-3 [1]) [%]	Activity (PC-3 [2]) [%]	viability at 5 µM (PC-3 [3]) [%]	Activity (PC-3 [4]) [%]	IC50 (LNCaP) [µM]	Activity (PC-3 [5]) [%]	Activity (PC-3 [6]) [%]	Activity (PC-3 [7]) [%]	Activity (PC-3 [8]) [%]	IC50 (PC-3 [9]) [µM]	Activity (PC-3 [10]) [%]	Activity (PC-3 [11]) [%]	Activity (PC-3 [12]) [%]	Activity (PC-3 [13]) [%]	viability at 1 µM (PC-3 [14]) [%]	Activity (PC-3 [15]) [%]	Activity (PC-3 [16]) [%]	IC50 (PWR-1E) [µM]	viability at 50 µM (PC-3 [17]) [%]	Activity (PC-3 [18]) [%]	also measured
CCCCCN(CCCCC)CCCOc1c(-c2cc(OC)c(OC)c(OC)c2)oc2ccccc2c1=O	0	4	46	4.5	5.1	35	6.5	92	94	5.8	3	26.4	51.3	6	87	72	65	14.8	0	10	viability at 20 µM (PC-3 [19]): 0%; Activity (PC-3 [20]): 51%; Activity (PC-3 [21]): 59.8%; Activity (PC-3 [22]): 27%; Activity (PC-3 [23]): 93%; Activity (PC-3 [24]): 40.8%; Activity (PC-3 [25]): 28.6%; Activity (PC-3 [26]): 2%; viability at 10 µM (PC-3 [27]): 3%; IC50 (DU-145): 12.3 µM; Activity (PC-3 [28]): 52.6%; Activity (PC-3 [29]): 8%; Activity (PC-3 [30]): Dose-dependent effect; Activity (PC-3 [31]): 25.4%; Activity (PC-3 [32]): 34.8%; Activity (PC-3 [33]): 3.7%; Activity (PC-3 [34]): 1.9%; viability at 30 µM (PC-3 [35]): 0%
CCOc1c(-c2cc(OC)c(OC)c(OC)c2)oc2ccccc2c1=O	91	3	95	7.7	5.4	5	4.6	3	5	0.9	3	17.9	55.7	5	94	6	5	8.05	92	3	viability at 20 µM (PC-3 [19]): 93%; Activity (PC-3 [20]): 3%; Activity (PC-3 [21]): 48.6%; Activity (PC-3 [22]): 6%; Activity (PC-3 [23]): 3%; Activity (PC-3 [24]): 59%; Activity (PC-3 [25]): 22.2%; Activity (PC-3 [26]): 3%; viability at 10 µM (PC-3 [27]): 95%; IC50 (DU-145): 6.2 µM; Activity (PC-3 [28]): 40.8%; Activity (PC-3 [29]): 3%; Activity (PC-3 [31]): 19.3%; Activity (PC-3 [32]): 24.5%; Activity (PC-3 [33]): 18.7%; Activity (PC-3 [34]): 11.8%; viability at 30 µM (PC-3 [35]): 94%
COc1cc(-c2oc3ccccc3c(=O)c2O)cc(OC)c1OC	24	2	81	12.3	14.7	2	11.7	54	50	32.1	2	31.2	31.2	3	90	3	61	> 50	45	6	viability at 20 µM (PC-3 [19]): 47%; Activity (PC-3 [20]): 11%; Activity (PC-3 [21]): 33.8%; Activity (PC-3 [22]): 73%; Activity (PC-3 [23]): 39%; Activity (PC-3 [24]): 33.3%; Activity (PC-3 [25]): 33%; Activity (PC-3 [26]): 2%; Cmax [36]: 18.4 nM; viability at 10 µM (PC-3 [27]): 66%; IC50 (DU-145): 27.2 µM; Activity (PC-3 [28]): 34.6%; Activity (PC-3 [29]): 2%; Activity (PC-3 [30]): Dose-dependent effect; Activity (PC-3 [31]): 33.3%; Activity (PC-3 [32]): 26.6%; Activity (PC-3 [33]): 6%; Activity (PC-3 [34]): 6%; viability at 30 µM (PC-3 [35]): 43%
